Source: ChEMBL document CHEMBL4257503, “N-Acetyl-3-aminopyrazoles block the non-canonical NF-kB cascade by selectively inhibiting NIK” (Medchemcomm, 2018)

What was measured:
[1] = molecular target: T1, Mitogen-activated protein kinase kinase kinase 14 (Homo sapiens, UniProt Q99558); test: Inhibition of NIK-induced NFkappaB activation in human EJM cells at 50 uM after 6 hrs by dual luciferase reporter gene assay relative to control; format: cell-based
Outline: (§1)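 Cells were nucleofected with the pGL4.32 NF-κB-RE firefly luciferase and pGL4.74 TK-Renilla plasmids (3 µg, 10:1 ratio) and cultured for 24 h at 37 °C. Compound (10, 25, 50 or 100 µM) was then added for 6 h. Firefly luminescence was normalised to Renilla from the same sample and expressed as % of vehicle control. Means ± SD of three independent experiments.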
Target sequence in this assay (Q99558 whole entry, looked up): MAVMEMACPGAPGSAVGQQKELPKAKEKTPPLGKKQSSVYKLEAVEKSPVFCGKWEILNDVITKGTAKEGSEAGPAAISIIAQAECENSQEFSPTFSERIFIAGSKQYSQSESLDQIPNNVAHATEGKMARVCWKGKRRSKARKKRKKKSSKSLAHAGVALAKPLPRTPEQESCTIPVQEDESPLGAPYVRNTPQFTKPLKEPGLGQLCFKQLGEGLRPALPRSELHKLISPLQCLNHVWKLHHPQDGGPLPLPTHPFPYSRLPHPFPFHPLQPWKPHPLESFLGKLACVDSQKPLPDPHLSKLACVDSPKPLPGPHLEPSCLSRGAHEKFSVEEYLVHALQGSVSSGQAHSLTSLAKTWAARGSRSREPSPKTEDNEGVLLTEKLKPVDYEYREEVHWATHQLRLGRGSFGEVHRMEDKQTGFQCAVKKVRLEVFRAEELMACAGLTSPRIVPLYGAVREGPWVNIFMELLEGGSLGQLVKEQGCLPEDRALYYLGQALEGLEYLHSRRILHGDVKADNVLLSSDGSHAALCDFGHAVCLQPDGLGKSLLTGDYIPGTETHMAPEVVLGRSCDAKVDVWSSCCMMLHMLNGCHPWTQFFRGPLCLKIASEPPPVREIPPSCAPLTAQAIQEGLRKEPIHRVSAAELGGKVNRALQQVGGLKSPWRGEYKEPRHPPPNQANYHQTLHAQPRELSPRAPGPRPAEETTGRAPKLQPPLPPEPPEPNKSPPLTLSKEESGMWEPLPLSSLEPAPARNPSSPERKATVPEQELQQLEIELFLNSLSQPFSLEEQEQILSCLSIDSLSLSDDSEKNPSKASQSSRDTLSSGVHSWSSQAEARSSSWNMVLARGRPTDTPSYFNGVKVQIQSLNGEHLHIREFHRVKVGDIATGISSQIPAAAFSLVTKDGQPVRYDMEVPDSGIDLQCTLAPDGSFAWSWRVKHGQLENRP

[2] = molecular target: T2, Inhibitor of nuclear factor kappa-B kinase subunit alpha (Homo sapiens, UniProt O15111); test: Inhibition of recombinant full length human His-tagged IKKalpha expressed in baculovirus expression system using ERLLDDRHDSGLDSMKDEE peptide as substrate measured after 60 mins by ADP-Glo kinase assay
T2 sequence (O15111 whole entry): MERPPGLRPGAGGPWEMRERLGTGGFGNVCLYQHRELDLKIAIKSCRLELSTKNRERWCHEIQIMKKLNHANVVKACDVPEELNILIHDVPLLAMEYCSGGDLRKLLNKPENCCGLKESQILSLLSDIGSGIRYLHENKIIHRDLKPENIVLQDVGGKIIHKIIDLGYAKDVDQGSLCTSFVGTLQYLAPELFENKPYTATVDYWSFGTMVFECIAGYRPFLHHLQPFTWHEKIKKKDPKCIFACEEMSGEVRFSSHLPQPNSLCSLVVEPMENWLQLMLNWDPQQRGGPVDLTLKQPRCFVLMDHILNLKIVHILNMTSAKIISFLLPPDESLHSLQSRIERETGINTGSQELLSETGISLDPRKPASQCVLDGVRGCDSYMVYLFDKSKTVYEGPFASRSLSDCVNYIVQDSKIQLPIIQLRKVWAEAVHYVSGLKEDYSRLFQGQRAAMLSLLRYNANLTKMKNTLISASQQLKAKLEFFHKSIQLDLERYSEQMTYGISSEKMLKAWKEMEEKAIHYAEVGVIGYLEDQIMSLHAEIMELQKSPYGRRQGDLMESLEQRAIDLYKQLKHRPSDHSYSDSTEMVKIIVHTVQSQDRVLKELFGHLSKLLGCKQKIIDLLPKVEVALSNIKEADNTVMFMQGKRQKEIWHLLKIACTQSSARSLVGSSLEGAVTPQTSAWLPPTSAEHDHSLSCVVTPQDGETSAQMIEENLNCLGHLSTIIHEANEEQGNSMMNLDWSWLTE
Outline: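 Recombinant human IKKα, peptide substrate 100 µM, enzyme 8 ng/µL, ATP 1 µM in Tris-HCl pH 7.5 buffer with MgCl2, MnCl2, DTT, Na3VO4, BSA; 25°C, 60 min; ADP-Glo luminescence. Ten concentrations 0.005–100 µM; IC50 by nonlinear regression; means ± SD of three independent experiments.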

[3] = Cytotoxicity against human MDA-MB-231 cells assessed as cell viability at 100 uM after 6 hrs by CellTiter Glo luminescent assay relative to control; format: cell-based; details: read-out: Activity
Outline: (§2)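 Cells seeded at 5 x 10^3 per well and exposed for 6 h to the compound (10, 25, 50 or 100 µM) or to DMSO vehicle. Viability was read as intracellular ATP by CellTiter Glo luminescence.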

[4] = molecular target: T3, Inhibitor of nuclear factor kappa-B kinase subunit epsilon (Homo sapiens, UniProt Q14164); test: Inhibition of recombinant human full-length N-terminal GST-fused/His6-tagged IKKepsilon (M1 to V716 residues) expressed in Sf9 insect cells using ERLLDDRHDSGLDSMKDEE peptide as substrate measured after 60 mins by ADP-Glo kinase assay
T3 sequence (Q14164 whole entry): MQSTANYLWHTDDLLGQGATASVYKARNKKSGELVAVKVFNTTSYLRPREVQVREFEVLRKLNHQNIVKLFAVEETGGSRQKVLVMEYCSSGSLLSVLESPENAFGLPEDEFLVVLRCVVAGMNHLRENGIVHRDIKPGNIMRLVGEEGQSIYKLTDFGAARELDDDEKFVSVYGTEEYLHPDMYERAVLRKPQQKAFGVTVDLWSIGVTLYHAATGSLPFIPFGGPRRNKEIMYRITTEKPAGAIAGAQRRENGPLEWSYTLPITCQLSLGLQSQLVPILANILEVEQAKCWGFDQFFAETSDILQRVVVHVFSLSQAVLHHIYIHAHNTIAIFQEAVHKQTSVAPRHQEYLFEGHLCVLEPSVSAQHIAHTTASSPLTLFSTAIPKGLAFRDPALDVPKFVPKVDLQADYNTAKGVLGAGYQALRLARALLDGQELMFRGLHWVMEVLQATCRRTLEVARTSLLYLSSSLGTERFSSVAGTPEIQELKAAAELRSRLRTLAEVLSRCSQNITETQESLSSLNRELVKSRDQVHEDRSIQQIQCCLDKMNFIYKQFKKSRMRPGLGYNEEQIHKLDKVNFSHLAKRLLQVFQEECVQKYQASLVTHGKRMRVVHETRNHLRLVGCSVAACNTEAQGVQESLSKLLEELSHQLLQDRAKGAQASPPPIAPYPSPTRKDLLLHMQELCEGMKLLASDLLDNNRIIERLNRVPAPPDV

[5] = Cytotoxicity against human SKBR3 cells assessed as cell viability at 100 uM after 6 hrs by CellTiter Glo luminescent assay relative to control; format: cell-based, SK-BR-3; details: read-out: Activity; outline: as §2
[6] = molecular target: T4, Inhibitor of nuclear factor kappa-B kinase subunit beta (Homo sapiens, UniProt O14920); test: Inhibition of recombinant human full-length N-terminal GST-fused/His6-tagged IKKbeta (M1 to S756 residues) expressed in Sf9 insect cells using ERLLDDRHDSGLDSMKDEE peptide as substrate measured after 60 mins by ADP-Glo kinase assay
T4 sequence (O14920 whole entry): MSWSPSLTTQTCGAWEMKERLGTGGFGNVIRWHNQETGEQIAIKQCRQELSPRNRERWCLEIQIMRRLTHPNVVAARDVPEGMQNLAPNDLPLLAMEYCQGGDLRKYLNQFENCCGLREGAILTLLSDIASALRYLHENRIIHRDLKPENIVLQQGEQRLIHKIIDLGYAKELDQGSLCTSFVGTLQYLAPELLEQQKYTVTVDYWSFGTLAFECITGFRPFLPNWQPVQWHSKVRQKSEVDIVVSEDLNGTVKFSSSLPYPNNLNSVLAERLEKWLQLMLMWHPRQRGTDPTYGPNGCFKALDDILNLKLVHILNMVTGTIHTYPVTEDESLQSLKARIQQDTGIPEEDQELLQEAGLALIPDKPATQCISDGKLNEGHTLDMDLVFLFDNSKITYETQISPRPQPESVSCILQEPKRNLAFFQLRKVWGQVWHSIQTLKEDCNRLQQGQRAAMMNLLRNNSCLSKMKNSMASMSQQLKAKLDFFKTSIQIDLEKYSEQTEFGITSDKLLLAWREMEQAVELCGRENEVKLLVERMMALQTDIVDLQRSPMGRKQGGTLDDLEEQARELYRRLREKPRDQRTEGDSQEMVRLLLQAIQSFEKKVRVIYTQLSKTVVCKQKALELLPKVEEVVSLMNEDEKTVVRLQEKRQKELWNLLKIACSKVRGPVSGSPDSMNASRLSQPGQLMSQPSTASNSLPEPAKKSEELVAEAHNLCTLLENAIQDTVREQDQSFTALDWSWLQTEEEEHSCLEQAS

[7] = Cytotoxicity against human EJM cells assessed as cell viability at 50 uM after 6 hrs by CellTiter Glo luminescent assay relative to control; format: cell-based; details: read-out: Activity; outline: as §2
MDA-MB-231 [8] = test: Inhibition of NFkappaB activation in human MDA-MB-231 cells at 100 uM after 6 hrs by dual luciferase reporter gene assay relative to control; format: cell-based; outline: as §1
[9] = molecular target: T1, Mitogen-activated protein kinase kinase kinase 14; test: Inhibition of recombinant human full-length N-terminal GST-fused/His6-tagged NIK (M1 to P947 residues) expressed in Sf9 insect cells using AKDVDQGSLCTSFVGTLQY peptide as substrate measured after 60 mins by ADP-Glo kinase assay
Target sequence in this assay (Q99558 whole entry): as the sequence (Q99558 whole entry, looked up) above

Homo sapiens [10] = species: Homo sapiens; test: Inhibition of NFkappaB activation in human SKBR3 cells at 100 uM after 6 hrs by dual luciferase reporter gene assay relative to control; format: cell-based; outline: as §1
[11] = Cytotoxicity against human EJM cells assessed as cell viability at 25 uM after 6 hrs by CellTiter Glo luminescent assay relative to control; format: cell-based; details: read-out: Activity; outline: as §2
[12] = molecular target: T1, Mitogen-activated protein kinase kinase kinase 14; test: Inhibition of NIK-induced NFkappaB activation in human EJM cells at 25 uM after 6 hrs by dual luciferase reporter gene assay relative to control; format: cell-based; outline: as §1
Target sequence in this assay (Q99558 whole entry, looked up): as the sequence (Q99558 whole entry, looked up) above

MDA-MB-231 [13] = test: Inhibition of NFkappaB activation in human MDA-MB-231 cells at 50 uM after 6 hrs by dual luciferase reporter gene assay relative to control; format: cell-based; outline: as §1
[14] = Cytotoxicity against human MDA-MB-231 cells assessed as cell viability at 50 uM after 6 hrs by CellTiter Glo luminescent assay relative to control; format: cell-based; details: read-out: Activity; outline: as §2
[15] = Cytotoxicity against human SKBR3 cells assessed as cell viability at 50 uM after 6 hrs by CellTiter Glo luminescent assay relative to control; format: cell-based, SK-BR-3; details: read-out: Activity; outline: as §2
[16] = molecular target: T1, Mitogen-activated protein kinase kinase kinase 14; test: Inhibition of NIK-induced NFkappaB activation in human EJM cells at 20 uM after 6 hrs by dual luciferase reporter gene assay relative to control; format: cell-based
Target sequence in this assay (Q99558 whole entry, looked up): as the sequence (Q99558 whole entry, looked up) above

Homo sapiens [17] = species: Homo sapiens; test: Inhibition of NFkappaB activation in human SKBR3 cells at 50 uM after 6 hrs by dual luciferase reporter gene assay relative to control; format: cell-based; outline: as §1
[18] = Cytotoxicity against human EJM cells assessed as cell viability at 20 uM after 6 hrs by CellTiter Glo luminescent assay relative to control; format: cell-based; details: read-out: Activity
Homo sapiens [19] = species: Homo sapiens; test: Inhibition of NFkappaB activation in human SKBR3 cells at 1 uM after 6 hrs by dual luciferase reporter gene assay relative to control; format: cell-based
[20] = Cytotoxicity against human EJM cells assessed as cell viability at 1 uM after 6 hrs by CellTiter Glo luminescent assay relative to control; format: cell-based; details: read-out: Activity
[21] = Cytotoxicity against human MDA-MB-231 cells assessed as cell viability at 1 uM after 6 hrs by CellTiter Glo luminescent assay relative to control; format: cell-based; details: read-out: Activity
MDA-MB-231 [22] = test: Inhibition of NFkappaB activation in human MDA-MB-231 cells at 1 uM after 6 hrs by dual luciferase reporter gene assay relative to control; format: cell-based
[23] = Cytotoxicity against human SKBR3 cells assessed as cell viability at 1 uM after 6 hrs by CellTiter Glo luminescent assay relative to control; format: cell-based, SK-BR-3; details: read-out: Activity
[24] = molecular target: T1, Mitogen-activated protein kinase kinase kinase 14; test: Inhibition of NIK-induced NFkappaB activation in human EJM cells at 100 uM after 6 hrs by dual luciferase reporter gene assay relative to control; format: cell-based; outline: as §1
Target sequence in this assay (Q99558 whole entry, looked up): as the sequence (Q99558 whole entry, looked up) above

[25] = Cytotoxicity against human EJM cells assessed as cell viability at 100 uM after 6 hrs by CellTiter Glo luminescent assay relative to control; format: cell-based; details: read-out: Activity; outline: as §2

Structure (SMILES)	inhibition [1] [%]	IC50 [2] [µM]	viability at 6 h, 100 µM [3] [%]	IC50 [4] [µM]	viability at 6 h, 100 µM [5] [%]	IC50 [6] [µM]	viability at 6 h, 50 µM [7] [%]	inhibition (MDA-MB-231 [8]) [%]	IC50 [9] [µM]	inhibition (Homo sapiens [10]) [%]	inhibition (MDA-MB-231 [13]) [%]	viability at 6 h, 50 µM [14] [%]	other results
Cc1nn(C(=O)c2ccccc2)c(N)c1-c1ccc(Cl)c(Cl)c1	75.2	> 100	≥ 80	> 100	≥ 80	> 100	≥ 80	13.8	23	0.31			
Cc1nn(C(=O)C2CCC2)c(N)c1-c1ccc(Cl)c(Cl)c1		> 100	≥ 80	> 100	≥ 80	> 100		2.36	2.9	5.2			viability at 6 h, 25 µM [11]: ≥ 80%; inhibition [12]: 96.2%
Cc1nn(C(=O)C2CCCCC2)c(N)c1-c1ccc(Cl)c(Cl)c1		> 100	≥ 80	> 100	≥ 80	> 100		2.36	3.3	3.7			viability at 6 h, 25 µM [11]: ≥ 80%; inhibition [12]: 94.7%
Cc1n[nH]c(N)c1-c1ccc(Cl)cc1	10.4	> 100		> 100	≥ 80	37.9	≥ 80		61.1	4.2	29.9	≥ 80	
O=C(Nc1cc(Cl)c2c(c1)[nH]c1cnccc12)c1cccnc1		> 100		> 100		0.09			> 100		87.9	≥ 80	viability at 6 h, 50 µM [15]: ≥ 80%; inhibition [16]: 89.3%; inhibition (Homo sapiens [17]): 3.6%; viability at 6 h, 20 µM [18]: ≥ 80%
CCC(=O)n1nc(C)c(-c2ccc(Cl)c(Cl)c2)c1N	66.8	> 100	≥ 80	> 100	≥ 80	> 100	≥ 80	10.3	27.4	-3.14			
COCCOc1cnc(N)nc1-c1c[nH]c2ccc(C#CC(C)(C)O)cc12		> 100		> 100		> 100			0.07				inhibition (Homo sapiens [19]): 2.3%; viability at 6 h, 1 µM [20]: ≥ 80%; viability at 6 h, 1 µM [21]: ≥ 80%; inhibition (MDA-MB-231 [22]): 7.1%; viability at 6 h, 1 µM [23]: ≥ 80%
Cc1nn(C(=O)C2CC2)c(N)c1-c1ccc(Cl)c(Cl)c1		> 100		> 100		> 100			24.3		5.8	≥ 80	viability at 6 h, 50 µM [15]: ≥ 80%; inhibition [24]: 68.9%; inhibition (Homo sapiens [17]): 3.66%; viability at 6 h, 100 µM [25]: ≥ 80%
